Measured values as given in ChEMBL document CHEMBL5038582, “Adamantyl Isothiocyanates as Mutant p53 Rescuing Agents and Their Structure-Activity Relationships” (J Med Chem, 2021).
The source made the active and inactive calls. No cut-off for these calls is given here.

Columns and labels:
MDA-MB-436 = test: Antiproliferative activity against human p53-null MDA-MB-436 cells assessed as inhibition of cell growth at 10 to 50 uM measured after 24 to 72 hrs by WST-1 assay; assay type: functional, cell-based; conditions: dose 10-50 µM, time 24-72 hrs
Procedure, shortened: (§1)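 WST-1 proliferation assay. Compound diluted in DMSO so that 10 μl of stock in 1 ml of cells (40,000 cells/ml) gives the test concentration at 1% DMSO. Cells plated at 4,000/well in duplicate and incubated at 37 °C for 24 h or 72 h. Result given as % of the 1% DMSO control.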

MDA-MB-231 [1] = test: Antiproliferative activity against human MDA-MB-231cells expressing p53 R280K mutant assessed as inhibition of cell growth at 10 to 50 uM incubated for 24 hrs by WST-1 assay; assay type: functional, cell-based; conditions: dose 10-50 µM; procedure, shortened: as §1
MDA-MB-231 [2] = test: Induction of apoptosis in human MDA-MB-231 cells expressing p53 R280K mutant assessed fold increase in number of Annexin-V stained cells at 6 to 12 uM incubated for 24 hrs by AnnexinV-FITC and PI staining based flow cytometry relative to control; assay type: functional; conditions: dose 6-12 µM
Procedure, shortened: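 24 h treatment, DMSO control. Cells scraped, washed in PBS, then given fluorochrome-conjugated Annexin V for 15 min at RT in the dark, followed by PI (0.1 µg/ml) in binding buffer. Read by flow cytometry on LSRFortessa. Annexin V-positive cells expressed relative to the DMSO control.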

MDA-MB-468 = test: Antiproliferative activity against human MDA-MB-468 cells transfected with non-specific siRNA assessed as inhibition of cell growth at 5 to 25 uM measured after 24 hrs by WST-1 assay; assay type: functional, cell-based; conditions: dose 5-25 µM
Procedure, shortened: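 MDA-MB-468 cells plated at 50-60% confluence 24 h before transfection. p53 SMARTpool or non-specific siRNA (0.430 nmol) given with Lipofectamine 2000 in Opti-MEM for 5 h, repeated after 24 h. Drug or DMSO added 72 h after the first transfection. Proliferation read by WST-1, % of DMSO control.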

MDA-MB-231 [3] = test: Cell cycle arrest in human MDA-MB-231 cells expressing p53 R280K mutant assessed as accumulation of cells at G1 phase at 6 uM measured after 24 hrs by PI staining based flow cytometry (reference value: 42.9%)
MCF7 = test: Cell cycle arrest in human MCF7 cells expressing wild type p53 assessed as accumulation of cells at G2/M phase at 6 uM measured after 24 hrs by PI staining based flow cytometry (reference value: 21.3%); assay type: functional

SMILES: S=C=NCCCC12CC3CC(CC(C3)C1)C2
- Activity (MDA-MB-436): inactive
- Activity (MDA-MB-231 [1]): Dose-Dependent Effect
- fold change (FC) (MDA-MB-231 [2]): 2
- Activity (MDA-MB-468): Active
- Activity (MDA-MB-231 [3]): 48.2%
- Activity (MCF7): 24.3%
